According to ChEMBL document CHEMBL3286372, “Design, synthesis and structure-activity relationship of novel semi-synthetic flavonoids as antiproliferative agents” (2014):

Columns and labels:
SK-MEL-2 = experiment: Growth inhibition of human SK-MEL-2 cells after 48 hrs by coulter counting analysis; type: functional; conditions: SK-MEL-2, 48 h
In short: (§1)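 Five-dose NCI-60 follow-up, 0.01–100 µM, made from DMSO stock in buffered saline (final DMSO <1%), in duplicate wells. Cells in RPMI 1640 with 10% FBS at 6×10^4 cells/ml, 37 °C, 5% CO2, 48 h. Cells diluted tenfold in saline, Coulter-counted and corrected for dilution. GI50, TGI and LC50 taken from log concentration–percent growth curves.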

[1] = Growth inhibition of human HCC2998 cells after 48 hrs by coulter counting analysis; type: functional; conditions: HCC 2998, 48 h
In short: (§2)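 NCI five-dose screen at 0.01-100 µM, diluted from DMSO stocks in buffered saline (final DMSO <1%). Cells at 6×10^4 cells/ml in RPMI 1640 with 10% FBS, in duplicate wells, at 37 °C under 5% CO2 for 48 h. Cells diluted tenfold in saline and Coulter-counted. GI50, TGI and LC50 taken from log concentration-growth inhibition curves.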

[2] = target: Glycogen synthase kinase-3 beta (Homo sapiens) (UniProt P49841); experiment: Inhibition of GSK-3beta (unknown origin) at 20 uM after 30 mins by scintillation counting analysis relative to control
In short: (§3)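 Recombinant kinases, cloned, expressed and purified in-house. Radiometric ³³P-ATP assay with kinase at ~10-50 nM final and 1-5 µg peptide or protein substrate. Compound at 20 µM final, in duplicate. Reaction started by adding ATP, run 30 min at ambient temperature, then spotted on P81 phosphocellulose. Plates washed in 1% phosphoric acid and counted by scintillation. No-substrate blank subtracted. Result is mean % activity change versus DMSO control.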

MDA-MB-435 = experiment: Growth inhibition of human MDA-MB-435 cells after 48 hrs by coulter counting analysis; type: functional; conditions: MDA-MB-435, 48 h; in short: as §2
COLO 205 = experiment: Growth inhibition of human COLO205 cells after 48 hrs by coulter counting analysis; type: functional; conditions: COLO 205, 48 h; in short: as §2
[3] = Growth inhibition of human LOXIMVI cells after 48 hrs by coulter counting analysis; type: functional; conditions: LOX IMVI; in short: as §2
[4] = Growth inhibition of human UACC257 cells after 48 hrs by coulter counting analysis; type: functional; conditions: UACC-257, 48 h
In short: (§4)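 NCI five-dose screen, 0.01-100 µM, from DMSO stocks diluted in buffer saline (final DMSO <1%). Cells grown in RPMI 1640 + 10% FBS, seeded at 6×10^4 cells/ml, in duplicate wells. Exposure 48 h at 37 °C, 5% CO2. Cells diluted 10-fold in saline and counted by Coulter counter. GI50 derived from log concentration–percent growth inhibition curves. Controls carried matching PBS/saline/DMSO.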

CAKI-1 = experiment: Growth inhibition of human CAKI-1 cells after 48 hrs by coulter counting analysis; type: functional; conditions: CAKI-1, 48 h; in short: as §2
SF-268 = experiment: Growth inhibition of human SF268 cells after 48 hrs by coulter counting analysis; type: functional; conditions: SF-268, 48 h; in short: as §1
NCI-H460 = experiment: Growth inhibition of human NCI-H460 cells after 48 hrs by coulter counting analysis; type: functional; conditions: NCI-H460, 48 h; in short: as §1
SK-MEL-5 = experiment: Growth inhibition of human SK-MEL-5 cells after 48 hrs by coulter counting analysis; type: functional; conditions: SK-MEL-5, 48 h; in short: as §1
ACHN = experiment: Growth inhibition of human ACHN cells after 48 hrs by coulter counting analysis; type: functional; in short: as §2
NCI-H23 = experiment: Growth inhibition of human NCI-H23 cells after 48 hrs by coulter counting analysis; type: functional; conditions: NCI-H23, 48 h; in short: as §1
NCI-H522 = experiment: Growth inhibition of human NCI-H522 cells after 48 hrs by coulter counting analysis; type: functional; conditions: NCI-H522, 48 h; in short: as §1
SN12C = experiment: Growth inhibition of human SN12C cells after 48 hrs by coulter counting analysis; type: functional; in short: as §1
[5] = Growth inhibition of human SF539 cells after 48 hrs by coulter counting analysis; type: functional; conditions: SF-539, 48 h; in short: as §1
[6] = target: Cyclin-dependent kinase 2/cyclin E1 (Homo sapiens) (UniProt P24864+P24941); experiment: Inhibition of CDK2/Cyclin E1 (unknown origin) at 20 uM after 30 mins by scintillation counting analysis relative to control; type: protein-complex assay; in short: as §3
Malme-3M = experiment: Growth inhibition of human MALME-3M cells after 48 hrs by coulter counting analysis; type: functional; in short: as §2
PC-3 = experiment: Growth inhibition of human PC3 cells after 48 hrs by coulter counting analysis; type: functional; conditions: PC-3, 48 h; in short: as §1
HCT-116 = experiment: Growth inhibition of human HCT116 cells after 48 hrs by coulter counting analysis; type: functional; conditions: HCT-116, 48 h; in short: as §2
[7] = Growth inhibition of human NCI60 cells after 48 hrs by coulter counting analysis; type: functional; conditions: NCI60, 48 h
In short: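 Five-dose screen (0.01-100 µM, DMSO-solubilized, under 1% DMSO final), cells in RPMI 1640 + 10% FBS at 6×10^4 cells/ml, duplicate wells, 37 °C, 5% CO2, 48 h. Cells then diluted tenfold in saline and counted by Coulter counter with dilution correction. Controls held buffer/saline/DMSO at matching dilutions. GI50 derived from log concentration-percent growth inhibition curves.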

NCI-H226 = experiment: Growth inhibition of human NCI-H226 cells after 48 hrs by coulter counting analysis; type: functional; conditions: NCI-H226, 48 h; in short: as §1
HOP-62 = experiment: Growth inhibition of human HOP62 cells after 48 hrs by coulter counting analysis; type: functional; conditions: HOP-62, 48 h; in short: as §2
RPMI-8226 = experiment: Growth inhibition of human RPMI8226 cells after 48 hrs by coulter counting analysis; type: functional; conditions: RPMI-8226, 48 h; in short: as §1
[8] = Growth inhibition of human OVCAR3 cells after 48 hrs by coulter counting analysis; type: functional; conditions: OVCAR-3, 48 h; in short: as §1
HT-29 = experiment: Growth inhibition of human HT-29 cells after 48 hrs by coulter counting analysis; type: functional; conditions: HT-29, 48 h; in short: as §2
T47D = experiment: Growth inhibition of human T47D cells after 48 hrs by coulter counting analysis; type: functional; in short: as §1
U-251 = experiment: Growth inhibition of human U251 cells after 48 hrs by coulter counting analysis; type: functional; conditions: U-251, 48 h; in short: as §4
A498 = experiment: Growth inhibition of human A498 cells after 48 hrs by coulter counting analysis; type: functional; conditions: A498, 48 h; in short: as §2
SK-MEL-28 = experiment: Growth inhibition of human SK-MEL-28 cells after 48 hrs by coulter counting analysis; type: functional; conditions: SK-MEL-28, 48 h; in short: as §1
SNB-19 = experiment: Growth inhibition of human SNB19 cells after 48 hrs by coulter counting analysis; type: functional; conditions: SNB-19, 48 h; in short: as §1
[9] = Growth inhibition of human SF295 cells after 48 hrs by coulter counting analysis; type: functional; conditions: SF-295, 48 h; in short: as §1
SW-620 = experiment: Growth inhibition of human SW620 cells after 48 hrs by coulter counting analysis; type: functional; conditions: SW-620, 48 h; in short: as §1
[10] = Growth inhibition of human HCT15 cells after 48 hrs by coulter counting analysis; type: functional; conditions: HCT-15, 48 h; in short: as §2
[11] = Growth inhibition of human EKVX cells after 48 hrs by coulter counting analysis; type: functional; in short: as §2
[12] = read-out: LC50 (the source's name)

Glycogen synthase kinase-3 beta (Homo sapiens), sequence (P49841 whole entry, looked up): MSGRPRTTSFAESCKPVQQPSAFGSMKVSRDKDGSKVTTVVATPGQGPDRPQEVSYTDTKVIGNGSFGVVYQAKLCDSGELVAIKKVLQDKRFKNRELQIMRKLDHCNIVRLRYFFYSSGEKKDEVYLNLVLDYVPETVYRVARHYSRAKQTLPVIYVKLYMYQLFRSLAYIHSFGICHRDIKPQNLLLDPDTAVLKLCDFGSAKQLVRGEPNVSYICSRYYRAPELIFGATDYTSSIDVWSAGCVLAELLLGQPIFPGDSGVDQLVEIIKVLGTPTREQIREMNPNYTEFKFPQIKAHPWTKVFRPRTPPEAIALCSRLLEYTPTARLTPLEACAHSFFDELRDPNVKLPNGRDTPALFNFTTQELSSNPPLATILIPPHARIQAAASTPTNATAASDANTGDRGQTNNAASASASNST

| SMILES | GI50 (SK-MEL-2) [nM] | GI50 [1] [nM] | inhibition [2] [%] | GI50 (MDA-MB-435) [nM] | GI50 (COLO 205) [nM] | GI50 [4] [nM] | GI50 (CAKI-1) [nM] | GI50 (SF-268) [nM] | GI50 (NCI-H460) [nM] | GI50 (SK-MEL-5) [nM] | GI50 (ACHN) [nM] | GI50 (NCI-H23) [nM] | GI50 (NCI-H522) [nM] | GI50 (SN12C) [nM] | inhibition [6] [%] | GI50 (Malme-3M) [nM] | GI50 (PC-3) [nM] | GI50 (HCT-116) [nM] | LC50 [7] [nM] | TGI [7] [nM] | also measured |
| --- | --- | --- | --- | --- | --- | --- | --- | --- | --- | --- | --- | --- | --- | --- | --- | --- | --- | --- | --- | --- | --- |
| COc1c2ccoc2c(/C=C/C=O)c2oc(-c3ccccc3)cc(=O)c12 | 10600 | 16100 | 58 | 4830 | 27700 | 11500 | 15400 | 4230 | 11300 | 3040 | 20800 | 2440 | 17600 | 2710 | 6 | 3470 | 3230 | 1700 | 87100 | 35500 | GI50 [3]: 1480 nM; GI50 [5]: 3590 nM; GI50 (NCI-H226): 4140 nM; GI50 (HOP-62): 2490 nM; GI50 (RPMI-8226): 2240 nM; GI50 [8]: 5190 nM; GI50 (HT-29): 25100 nM; GI50 (T47D): 2140 nM; GI50 (U-251): 3060 nM; GI50 (A498): 7440 nM; GI50 (SK-MEL-28): 2730 nM; GI50 (SNB-19): 12000 nM; GI50 [9]: 13600 nM; GI50 (SW-620): 2160 nM; GI50 [10]: 2520 nM |
| COc1c2occc2c(OC)c2c(=O)c(CN3CCOCC3)c(/C=C/c3ccc(N(C)C)cc3)oc12 | 1390 | 2620 | 13 | 2050 | 1660 | 2540 | 1890 | 2220 | 2020 | 1090 | 2160 | 2560 | 1830 | 2450 | 0 | 2080 | 1690 | 2110 | 60200 | 5240 | CC50 (SK-MEL-2; [12]): 5890 nM; CC50 (COLO 205; [12]): 5870 nM; LC50 (lethal concentration, 50% net cell kill) (NCI-H460): 8480 nM; CC50 (SK-MEL-5; [12]): 4990 nM; CC50 (Malme-3M; [12]): 8650 nM; GI50 (NCI-H226): 2060 nM; GI50 (HOP-62): 2330 nM; GI50 (RPMI-8226): 1490 nM; GI50 [8]: 1760 nM; GI50 (HT-29): 2200 nM; CC50 (HT-29; [12]): 6680 nM; GI50 (T47D): 2210 nM; GI50 (U-251): 2490 nM; GI50 [11]: 2240 nM; GI50 (A498): 2340 nM; GI50 (SK-MEL-28): 2300 nM; GI50 (SNB-19): 1980 nM; GI50 [9]: 1820 nM; GI50 (SW-620): 2380 nM; GI50 [10]: 2250 nM |
| COc1c(C(=O)/C=C/c2ccc(Cl)cc2)c(O)c(Br)c2occc12 | 4160 | 2500 | 30 | 3050 | 1760 | 4980 | 3350 | 3500 | 2990 | 3330 | 5090 | 3250 | 2800 | 3770 | 5 | 2610 | 2940 | 2830 | 87100 | 28800 | GI50 [3]: 2200 nM; GI50 (NCI-H226): 2840 nM; GI50 (HOP-62): 6820 nM; GI50 (RPMI-8226): 2780 nM; GI50 [8]: 1910 nM; GI50 (HT-29): 4110 nM; GI50 (T47D): 3380 nM; GI50 (U-251): 3220 nM; GI50 [11]: 4180 nM; GI50 (A498): 3920 nM; GI50 (SK-MEL-28): 9860 nM; GI50 (SNB-19): 8240 nM; GI50 [9]: 6670 nM; GI50 (SW-620): 2710 nM; GI50 [10]: 3430 nM |
| COc1c2occc2c(OC)c2c(=O)c(CN3CCOCC3)c(/C=C/c3ccc(Cl)cc3)oc12 | 1650 | 2850 | 5 | 2050 | 2760 | 2350 | 2450 | 2810 | 2050 | 1240 | 2470 | 3000 | 1770 | 3050 | 0 | 2240 | 2500 | 2920 | 87100 | 33100 | GI50 [3]: 2180 nM; GI50 (NCI-H226): 2790 nM; GI50 (HOP-62): 3240 nM; GI50 (RPMI-8226): 1940 nM; GI50 [8]: 2340 nM; GI50 (HT-29): 2690 nM; GI50 (T47D): 4310 nM; GI50 (U-251): 3050 nM; GI50 [11]: 2850 nM; GI50 (SK-MEL-28): 2170 nM; GI50 [9]: 2010 nM; GI50 (SW-620): 3320 nM; GI50 [10]: 2780 nM |
